Screens from PubChem BioAssay.
Hits are enriched below; roughly 1.5% of the tested compounds scored in any of these assays.
TCR CD3 inh: inhibitors of human TCR-CD3 interaction, primary screen, biochemical, fluorescence, TAMRA-labeled TCR probe. T-cell receptor (TCR). 0.37% of 360,000 active. AID 651800, 2012. inhibition, % at 9.4 µM;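 further: recombinant mutant TCR 2C K166C tagged with TAMRA read by polarization; 0% = receptor in buffer alone and 100% = receptor with positive control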
HTRA1 inh: HTRA1 serine protease inhibitors, primary screen, biochemical, fluorescence polarization, HTS; Q92743; recombinant HTRA1, FP-rhodamine activity-based probe; inhibition, % at 5.96 µM; 0.5% of 340,000 active; AID 504803, 2011; in the data active means inhibition above about 36%;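 further: 0% = enzyme with DMSO and 100% = wells lacking enzyme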
Target sequence (Q92743 whole entry, looked up): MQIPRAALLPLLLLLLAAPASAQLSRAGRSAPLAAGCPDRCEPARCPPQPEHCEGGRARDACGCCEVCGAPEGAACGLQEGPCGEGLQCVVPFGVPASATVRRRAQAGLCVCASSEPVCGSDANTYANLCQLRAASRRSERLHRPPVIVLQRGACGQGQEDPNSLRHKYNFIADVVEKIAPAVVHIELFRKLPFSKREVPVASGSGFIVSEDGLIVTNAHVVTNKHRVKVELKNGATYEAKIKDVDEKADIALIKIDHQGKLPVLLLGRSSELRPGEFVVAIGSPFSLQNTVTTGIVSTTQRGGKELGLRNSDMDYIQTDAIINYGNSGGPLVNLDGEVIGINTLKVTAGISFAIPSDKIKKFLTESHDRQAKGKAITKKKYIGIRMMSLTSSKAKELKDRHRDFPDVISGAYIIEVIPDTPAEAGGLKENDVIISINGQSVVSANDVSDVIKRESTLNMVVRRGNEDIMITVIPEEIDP
DAGLB inh: DAGLB lipase inhibitors, primary screen, biochemical, fluorescence, HTS; HEK293T DAGLB membrane lysate, EnzChek fluorogenic substrate; inhibition, % at 5.17 µM; 0.059% of 340,000 active; in the data active means inhibition above about 34%;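 further: 0% = enzyme with vehicle and 100% = wells lacking enzyme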
mABHD4 FP: ABHD4 inhibitors, primary screen, biochemical, fluorescence polarization, mouse; purified mABHD4, FP-Rh probe fluorescence polarization; inhibition, % at 8.92 µM; 0.54% of 370,000 active; AID 720543, 2013;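 active means inhibition exceeding the mean over every tested compound plus 3 SD, cut at about 30% in these data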;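 further: 0% = plate median of compound wells and 100% = S159A mutant with DMSO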
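system = mouse ABHD4 enzyme, wild type | medium = HEPES pH 7.0, NaCl, Pluronic buffer | also added = FP-Rh probe | incubation = Enzyme–compound pre-incubation 45 min, then probe 60 min, both 25 °C | technique = fluorescence polarization, excitation 525 nm, emission 598 nm, BODIPY TMR filters | controls = S159A mutant high control, sample median low control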
SIAE primary: human SIAE inhibitors, primary screen, biochemical, fluorescence polarization, FP-Rh probe, 1536-well HTS. 0.69% of 370,000 active. Sialate O-acetylesterase (Homo sapiens), Q9HAT2. inhibition, % at 9.66 µM. AID 1053197, 2014. SIAE FP-Rh probe binding;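 active means inhibition above a cutoff: mean of compounds within the control limits plus 3 SD of those, cut at about 17% in these data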;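 further: 0% = plate median of compound wells and 100% = probe without SIAE protein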
HTRA1 conf: HTRA1 protease inhibitors, retest, confirmation, biochemical, fluorescence polarization; shares compounds with HTRA1 inh; recombinant HTRA1, FP-rhodamine activity-based probe; inhibition, % at 5.96 µM; 66% of 1,600 active; AID 540248, 2011;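 active means mean inhibition over three repeats above a set limit taken from the earlier primary screen, cut at about 37% in these data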;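 further: 0% = HTRA1 with DMSO and 100% = wells lacking HTRA1; inhibitors block probe binding so polarization drops and inhibition rises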
BSA TAMRA ctr: compounds interfering with TAMRA-BSA probe, counter-screen for TCR-CD3 interaction inhibitor project, biochemical, fluorescence, TAMRA-labeled BSA. TAMRA-labeled BSA probe fluorescence counterscreen. shares compounds with TCR CD3 inh. 10% of 1,200 active. inhibition, % at 9.4 µM; in the data active means inhibition above about 23%;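 further: 0% = buffer low control and 100% = reference high control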
TCR-CD3 conf: TCR-CD3 interaction inhibitors, retest, confirmation, biochemical, fluorescence, TAMRA-labeled TCR probe; shares compounds with TCR CD3 inh; TAMRA-labeled TCR probe fluorescence binding assay; inhibition, % at 9.4 µM; 48% of 1,200 active
Active calls of the source: *; / = no result shown. Unless noted, no stated cut-off is given here; in the data, active means inhibition above about 19%; inactive means the rest.

SMILES	TCR CD3 inh	HTRA1 inh	DAGLB inh	mABHD4 FP	SIAE primary	HTRA1 conf	BSA TAMRA ctr	TCR-CD3 conf
Cc1ccc(-c2cc(-c3nnc4sc(Cc5cccs5)nn34)[nH]n2)cc1	/	/	/	-14	-3	/	/	/
O=C(NCCc1c[nH]c2ccccc12)OCc1cn(Cc2ccccc2Cl)nn1	/	/	/	0	0	/	/	/
CCC/C(=N\NC(=O)c1ccccc1C)c1ccccc1	12	-1	-2	-3	6	/	/	/
COc1ccc(O)c(/C=N/NC(=O)c2ccc(CSc3nc(C)cc(C)n3)cc2)c1	14	0	2	6	4	/	/	/
CCOc1cccc(CNc2ccc(O)cc2)c1OCc1ccc(Cl)cc1Cl	27*	60*	-1	66*	32*	29	3	0
CC(C)CN1CN2CCc3ccccc3C2CS1(=O)=O (configuration not stated)	/	/	/	5	1	/	/	/
O=C(N/N=C/c1cc(Br)cc(Cl)c1O)c1ccc2c(c1)OCO2	38*	42*	5	6	-1	14	-6	29*
O=C(CCN1C(=O)/C(=C\c2ccccc2)SC1=S)NNC(=O)c1ccccc1O	40*	56*	14	8	-1	54*	-6	36*
COc1ccc(-c2cnnc(N/N=C/c3ccc(O)c(O)c3)n2)cc1	49*	60*	5	21	5	78*	-21	44*
O=C(c1ccc2c(c1)C(=O)NC2=O)c1ccc2c(c1)C(=O)NC2=O	-9	/	/	-4	-3	/	/	/
CCOC(=O)C1=NN(C(=O)c2ccc(C)cc2)C(O)(c2ccc(Cl)cc2)C1 (configuration not stated)	-5	60*	6	10	1	72*	/	/
COc1cccc(/C=N/NC(=O)c2c(C)nc3ccc(Br)cn23)c1O	/	54*	8	/	/	52*	/	/
O=C(NNc1c2ccccc2nc2ccccc12)c1ccc(O)cc1	-1	15	21	15	7	/	/	/
CC(C)c1ccc(/C=N/Nc2cc(N3CCOCC3)nc(N3CCOCC3)n2)cc1	-3	-9	0	-1	-1	/	/	/
Cc1ccc2c(c1)c(C)cc[n+]2Cc1ccccc1	4	42*	2	0	5	6	/	/
COc1ccc(N(C)S(=O)(=O)c2ccc(Cl)c(C(=O)NNC(=O)c3ccccc3O)c2)cc1	26*	42*	4	1	13	32	3	18
Cc1ccccc1Cn1cc(COC(=O)NCCc2c[nH]c3ccccc23)nn1	/	/	/	-3	-4	/	/	/
COC(=O)c1cc2c(c3c4ccccc4n(S(=O)(=O)c4ccccc4)c13)C(=O)N(Cc1ccc(C(F)(F)F)cc1)C2	2	/	/	-9	-11	/	/	/
O=C(CCC(=O)OCC(F)(F)C(F)F)Nc1ccc(F)cc1F	3	-1	1	-1	0	/	/	/
Cc1c(C(=O)NNC(=O)c2ccccc2O)oc2ccc(Br)cc12	39*	41*	24	-8	-10	69*	-14	24*
O=C(Nc1ccc2c(c1)OCCO2)C(c1cc2ccccc2o1)N1CCN(C/C=C/c2ccccc2)CC1 (configuration not stated)	2	/	/	0	-3	/	/	/
Cc1c(Cl)cccc1NS(=O)(=O)c1ccc2c(c1)C1C=CCC1C(c1ccc(C(=O)O)cc1)N2 (configuration not stated)	/	38*	21	/	/	31	/	/
O=C1CSC(=S)N1N=Cc1c(O)ccc2ccccc12	17	37*	8	45*	7	41*	/	/
Cc1ccccc1N1CCN(C(=O)CN2C(=O)CC(C)(C)S(=O)(=O)c3ccccc32)CC1	/	/	/	4	-3	/	/	/
Cc1ccc(-c2[nH]ncc2/C=N/n2c(COc3ccccc3)nc3ccccc3c2=O)cc1	3	-38	-2	-10	-17	/	/	/
SMILES	TCR CD3 inh	HTRA1 inh	DAGLB inh	mABHD4 FP	SIAE primary	HTRA1 conf	BSA TAMRA ctr	TCR-CD3 conf
O=C(NC1CCCCC1)c1ccc2ccccc2c1O	3	-12	-12	-11	-2	/	/	/
CCCc1ccc(O)c(N=Cc2cc(Br)cc(OCC)c2O)c1	-5	41*	9	18	-2	55*	/	/
O=C(NNC(=O)c1cc2cc(Br)ccc2oc1=O)c1ccc(O)cc1O	46*	58*	26	27	-8	83*	-15	35*
COc1cc(-c2nnc(SCc3cc(=O)oc4cc(O)c(O)cc34)o2)cc(OC)c1OC	28*	47*	13	33*	1	35	-16	40*
CN(c1cccnc1)c1ccc(NC(=O)Cc2c[nH]c3ccccc23)cc1Br	1	/	/	16	11	/	/	/
O=C(NN=C1CCCC1)c1ccc(Cl)cc1	3	5	-13	-5	0	/	/	/
N/C(Cc1cccc2ccccc12)=N\OC(=O)c1ccc2c(c1)OCO2	-17	43*	-17	9	3	-9	/	/
COC(=O)[C@]12C[C@H](CC(=O)NCCCCc3ccccc3)C(=O)N(Cc3ccc(Cl)cc3Cl)C1=C[C@H](C(C)C)O[C@@H]2C1CC1	/	/	/	-2	2	/	/	/
Cc1ccc(S(=O)(=O)/N=C2\C=C(Nc3ccc(O)cc3)C(=O)c3ccccc32)cc1	/	88*	46*	/	/	77*	/	/
O=C(N/N=C/c1ccc([N+](=O)[O-])o1)c1sc2ccccc2c1Cl	7	52*	-1	27	-1	55*	/	/
Cc1nnsc1C(=O)N/N=C/c1ccc2ccccc2c1O	41*	41*	4	5	6	55*	-23	29*
CSc1nsc(N/N=C/c2ccccc2)c1C#N	-3	1	-4	24	10	/	/	/
COC(=O)C1=C(C)NC(=O)/C1=C\c1cc(C)n(-c2cc(C)cc(C)c2)c1C	-6	53*	9	16	3	35	/	/
